Among the data in ChEMBL document CHEMBL5321236, “Fluoro-labelled sp2-iminoglycolipids with immunomodulatory properties” (Eur J Med Chem, 2023) are GI50, Activity and inhibition values, retold here.

Activity calls are given as the source filed them. No cut-off for these calls is given here.

For assay [1], the system named is HeLa. The assay is described as follows: Growth inhibition of human HeLa cells measured after 48 hrs by SRB colorimetric assay. Format: functional. The gist of the method:
(§1)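 NCI-based protocol with sulforhodamine B read-out. Seeded 2500 (A549, HBL-100, HeLa, SW1573), 5000 (T-47D, WiDr, SW1573/P-gp) or 7000 (BJ-hTERT) cells/well. Exposed 48 h to serial decimal dilutions, 0.001–100 μM, from 40 mM DMSO stock. GI50 by NCI formulas; mean of three or more experiments ± SD.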

The subject of assay [2] is SW1573. The assay is described as follows: Induction of morphological changes in human SW1573 cells assessed as decrease in cell volume at 20 uM measured after 5 hrs by microscopy based analysis. The class given is functional. The gist of the method: (§2)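 HeLa and SW1573 seeded at 100,000 cells/dish. After 24 h, medium switched to phenol-red-free RPMI 1640 and 20 μM added. Label-free holotomographic 3D live imaging of a 236 × 236 μm field, 10–20 cells initially, every 3 min for 15 h. Average dry mass density measured per cell at each cycle; morphology scored against untreated cells.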

The subject of assay [3] is SW1573. The assay is described as follows: Induction of morphological changes in human SW1573 cells assessed as formation of apoptotic bodies at 20 uM measured after 5 hrs by microscopy based analysis. Format: functional, cell-based. The gist of the method: as §2
Assay [4] relates to HeLa. In words: Induction of morphological changes in human HeLa cells assessed as cell shrinkage at 20 uM measured after 5 hrs by microscopy based analysis. Format: functional. The gist of the method: as §2
Assay [5] relates to HeLa. In words: Induction of morphological changes in human HeLa cells assessed as release of cellular content at 20 uM measured after 12 hrs by imaging based analysis. Format: functional, cell-based. The gist of the method:
as §2

For assay [6], the system named is HeLa. The assay is described as follows: Induction of morphological changes in human HeLa cells assessed as decrease in cell volume at 20 uM measured after 5 hrs by microscopy based analysis. The class given is functional. In a few lines:
as §2

Assay [7] relates to SW1573. In words: Induction of morphological changes in human SW1573 cells assessed as increase in average dry mass density at 20 uM measured after 15 hrs by imaging based analysis. The class given is functional, cell-based. In a few lines: as §2
Assay [8] relates to HeLa. The assay is described as follows: Induction of morphological changes in human HeLa cells assessed as production of filmy bubbles at 20 uM measured after 12 hrs by imaging based analysis. Format: functional, cell-based. The gist of the method:
as §2

For assay [9], the system named is T47D. In words: Growth inhibition of human T47D cells measured after 48 hrs by SRB colorimetric assay. The class given is functional. The gist of the method:
as §1

The subject of assay [10] is SW1573. The assay is described as follows: Growth inhibition of human SW1573 cells measured after 48 hrs in presence of verapamil by SRB colorimetric assay. The class given is functional. In a few lines:
(§3)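 NCI-based protocol with sulforhodamine B read-out. Cells grown in RPMI 1640 with 5% FBS and 1 mM glutamine at 37 °C, 5% CO₂. Seeded 2500 (A549, HBL-100, HeLa, SW1573), 5000 (T-47D, WiDr, SW1573/P-gp) or 7000 (BJ-hTERT) cells/well. Exposed 48 h to serial decimal dilutions, 0.001–100 μM, from 40 mM DMSO stock. GI50 by NCI formulas; mean of three or more experiments ± SD.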

The subject of assay [11] is HeLa. In words: Induction of apoptosis in human HeLa cells assessed as membrane blebbing at 20 uM measured upto 15 hrs by microscopy based analysis. Format: functional, cell-based. In a few lines: as §2
The test system of assay [12] is SW1573. In words: Growth inhibition of human SW1573 cells measured after 48 hrs in absence of verapamil by SRB colorimetric assay. Format: functional. The gist of the method:
as §3

In assay [13] the test system is HeLa. In words: Induction of morphological changes in human HeLa cells assessed as signal transition to necrotic stage at 20 uM measured after 12 hrs by imaging based analysis. The class given is functional, cell-based. The gist of the method: as §2
For assay [14], the system named is SW1573. The assay is described as follows: Induction of morphological changes in human SW1573 cells assessed as cell shrinkage at 20 uM measured after 5 hrs by microscopy based analysis. The class given is functional. The gist of the method: as §2
Assay [15] concerns SW1573. In words: Inhibition of colony formation in human SW1573 cells assessed as reduction in number of colonies at one third of GI50 concentration measured after 7 days by crystal violet staining based analysis. The class given is functional, cell-based. As to conditions: time 7.0 day. In a few lines: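 HeLa and SW1573 seeded at 400 cells/well, dosed next day at GI50/3 and GI50 for the given line. Exposed seven days, fixed in methanol, stained with 0.5% w/v crystal violet. Colonies counted by automatic image segmentation.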

Assay [16] relates to SW1573. The assay is described as follows: Growth inhibition of human SW1573 cells overexpressing P-glycoprotein measured after 48 hrs in absence of verapamil by SRB colorimetric assay. The class given is functional. In a few lines:
as §3

The test system of assay [17] is BV-2. The assay is described as follows: Protection against LPS induced inflammation in mouse BV-2 cells assessed as decrease in IL1-beta mRNA expression at 10 uM incubated for 24 hrs with LPS stimulation by qRT-PCR analysis.
The subject of assay [18] is BV-2. In words: Antiinflammatory activity in mouse BV-2 cells assessed as reduction of LPS induced nitrites at 10 uM preincubated for 3 hrs followed by LPS stimulation and measured after 24 hrs by Griess method. As to conditions: time 27.0 hrs. The class given is functional, cell-based. In a few lines: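 Bv.2 microglia at 70% confluence, pre-treated 3 h at 10 μM in serum-free medium, then LPS 200 ng/mL for 24 h. Nitrite in the medium measured by Griess (1% sulphanilamide, 0.1% NEDA in acid), absorbance 548 nm, expressed as fold change over basal. n ≥ 4 independent experiments in triplicate, mean ± SEM.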

For assay [19], the system named is SW1573. In words: Growth inhibition of human SW1573 cells measured after 48 hrs by SRB colorimetric assay. The class given is functional. In a few lines:
as §1

As for `CCCCCCCCCCCCS(=O)(=O)[C@@H]1[C@H](F)[C@@H](O)[C@H](O)[C@H]2COC(=O)N21`, the GI50 in assay [1] is 4.5 µM; in assay [9], 18 µM; in assay [10], 15 µM; in [12], 3.3 µM; in assay [16], 5.3 µM; in assay [19], 9.1 µM. Besides, the outcome in assay [2], in assay [3], in assay [4], in assay [5], in assay [6] and in assay [7] was Active. Also, the result in [8], in assay [11], in assay [13], in assay [14], in assay [17] and in assay [18] was Active. For the same compound, the inhibition result in [15] was “Active”.
